From publication PMC3000965 (The Journal of Biological Chemistry, 2010)
Blank lines part the entries; values can stand above or below the compound they belong to.

Tests used:
Hsp90 in H1650 cells = experiment: Hsp90 occupancy in H1650 cells; type: cell-based, human; settings: read-out: Hsp90 occupancy (EC50); H1650, 6 h incubation
Method in brief: (§1)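 Cells were grown to 95% confluency and treated with test compound (0.01–10 μM) for 6 h at 37 °C. They were washed in cold PBS and lysed by freeze/thaw in binding buffer (20 mM Hepes pH 7.3, KCl, MgCl, EDTA, TCEP). Unbound drug was removed on prechilled spin columns. […], with total Hsp90 quantified by immunoblot against recombinant α/β standards. Average of two experiments.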

Hsp90 in SKOV-3 cells = experiment: Hsp90 occupancy in SKOV-3 cells; type: cell-based, human; settings: read-out: Hsp90 occupancy (EC50); SKOV-3, 6 h incubation
Method in brief: as §1

Hsp90 in H1975 cells = experiment: Hsp90 occupancy in H1975 cells; type: cell-based, human; settings: read-out: Hsp90 occupancy (EC50); H1975, 6 h incubation
Method in brief: as §1

Hsp90 in RS4;11 cells = experiment: Hsp90 occupancy in RS4; type: cell-based, human; settings: read-out: Hsp90 occupancy (EC50); RS4;11, 6 h incubation
Method in brief: as §1

H1650 cells = experiment: Cell growth inhibition; type: cell-based; settings: Homo sapiens, NCI-H1650, 72 h, read-out: Cell growth inhibition (GI50)
Method in brief: (§2)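 Cells grown in RPMI 1640 with 10% FBS at 37 °C, 5% CO2. Seeded at 10,000 cells/well, held 24 h, then exposed to increasing concentrations of test compound for 72 h. Viability read by CellTiter-Glo luminescence and normalized to DMSO vehicle control to give GI50.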

SKOV-3 cells = experiment: Cell growth inhibition; type: cell-based; settings: Homo sapiens, SK-OV-3, 72 h, read-out: Cell growth inhibition (GI50)
Method in brief: as §2

H1975 cells = experiment: Cell growth inhibition; type: cell-based; settings: Homo sapiens, NCI-H1975, 72 h, read-out: Cell growth inhibition (GI50)
Method in brief: as §2

RS4;11 cells = experiment: Cell growth inhibition; type: cell-based; settings: Homo sapiens, RS4-11, 72 h, read-out: Cell growth inhibition (GI50)
Method in brief: as §2

HER2 = HER2 client protein degradation by immunoblot in H1650 cells; type: cell-based, human
Method in brief: (§3)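 H1650 cells were exposed to increasing concentrations of test compound for 6 h. They were lysed in RIPA buffer with protease inhibitors, protein was measured by BCA, and samples were run on 4–12% Bis-Tris SDS-PAGE and transferred to PVDF. Blots were probed with client-specific antibodies and detected by ECL. Bands were normalized to actin, and the fraction degraded was computed by densitometry against untreated samples.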

mEGFR [1] = experiment: mEGFR client protein degradation by immunoblot in H1650 cells; type: cell-based, human; settings: read-out: mEGFR degradation EC50, 6 h
Method in brief: as §3

cRaf = cRaf client protein degradation by immunoblot in H1650 cells; type: cell-based, human; settings: 10 μM (highest concentration tested), 6 h
Method in brief: as §3

Akt = Akt client protein degradation by immunoblot in H1650 cells; type: cell-based, human; settings: 10 μM (highest concentration tested), 6 h
Method in brief: as §3

[2] = Plasma and tumor PK in H1650 tumor-bearing mice; type: in vivo
Method in brief: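 Nude mice bearing H1650 xenografts received a single i.v. dose of test compound (100 mg/kg). Plasma and tumors were collected at time points from 1 to 48 h (n = 3). Tumors were homogenized in ice-cold, nitrogen-sparged 1:1 acetonitrile : 150 mM citrate/EDTA/ascorbate, pH 3, then filtered and diluted 1:1 in citrate buffer with 25 ng/ml deuterated internal standard. Parent compound and two active metabolites were quantified by LC-MS/MS.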

[3] = system: Hsp90 in H1650 tumor xenografts; experiment: Hsp90 occupancy in H1650 tumor xenografts; type: in vivo, mice; settings: 100 mg/kg single dose
Method in brief: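 Male athymic nude mice (6–8 weeks) carried flank xenografts from 1 × 10^7 H1650 cells. They received a single i.v. dose of test compound (100 mg/kg) and were sacrificed at time points from 1 to 48 h (n = 3; vehicle n = 2). Tumors were snap-frozen and powdered, and ~10 mg was homogenized in chilled binding buffer and clarified at 14,000 × g, 4 °C.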

mEGFR [4] = experiment: mEGFR protein degradation in H1650 tumor xenografts; type: in vivo, mice; settings: 100 mg/kg single dose
Method in brief: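 Nude mice bearing H1650 flank xenografts received a single i.v. dose of test compound (100 mg/kg). They were sacrificed at time points from 1 to 48 h post dose (n = 3; vehicle n = 2). Tumors were snap-frozen in liquid nitrogen, stored at −80 °C, and EGFR protein levels in tumor tissue were assessed by immunoblot. Data are averages ± S.D.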

Hsp90 = settings: cited from earlier work
Purified Hela Hsp90 [5] = experiment: Dissociation of [3H]17-AAG from purified Hsp90; type: binding, human
Hsp90 in SK-BR-3 lysates = experiment: Dissociation of [3H]17-AAG from Hsp90 in SK-BR-3 lysates; type: binding, human; settings: 4 °C
Purified Hela Hsp90 [6] = experiment: Association of [3H]17-AAG to purified Hsp90; type: binding, human
[7] = system: Hsp90 in SK-BR-3 cell lysate; experiment: Association of [3H]17-AAG to Hsp90 in SK-BR-3 lysate; type: binding, human; settings: 4 °C, 10 μM 17-AAG

EC50 (Hsp90 in H1650 cells): 30 nM | EC50 (Hsp90 in SKOV-3 cells): 44 nM | EC50 (Hsp90 in H1975 cells): 74 nM | EC50 (Hsp90 in RS4;11 cells): 644 nM | GI50 (H1650 cells): 37 nM | GI50 (SKOV-3 cells): 52 nM | GI50 (H1975 cells): 51 nM | GI50 (RS4;11 cells): 2000 nM | EC50 (HER2; read-out: HER2 degradation EC50, 6 h): 11 nM | EC50 (mEGFR [1]): 213 nM | IPI-504 and its metabolites in plasma ([2]; 24 h post dose, plasma): barely detectable | IPI-504 and its metabolites in tumors ([2]; 36 h post dose, 100 mg/kg, tumor): high concentrations | tumor PK concentrations of IPI-504 ([2]; at 24 to 48 h, tumor): ~1 µM
Structure (SMILES): C=CCNc1c(O)cc2c(O)c1C[C@@H](C)C[C@H](OC)[C@H](O)[C@@H](C)/C=C(\C)[C@H](OC(N)=O)[C@@H](OC)/C=C\C=C(/C)C(=O)N2 [IPI-504]
HER2 degraded (HER2; 30 nM IPI-504, 6 h): > 90% | cRaf maximal degradation (cRaf): ≤ 42% | Akt maximal degradation (Akt): ≤ 54% | time by which Hsp90 occupancy declined to background levels [3]: ≤ 48 h | time up to which significant Hsp90 occupancy was observed [3]: up to 12 h | time after which mEGFR protein degradation was observed (mEGFR [4]): 2 h | time of re-emergence of mEGFR protein expression (mEGFR [4]): 24 h | affinity for Hsp90 higher than 17-AAG (Hsp90): 50 fold

time at which drug binding reached equilibrium (Purified Hela Hsp90 [6]; 4 °C, 10 μM 17-AAG): ≤ 40 min
Structure (SMILES): C=CCNC1=C2C[C@@H](C)C[C@H](OC)[C@H](O)[C@@H](C)/C=C(\C)[C@H](OC(N)=O)[C@@H](OC)/C=C\C=C(/C)C(=O)NC(=CC1=O)C2=O [17-AAG, 17-allylamino-17-demethoxygeldanamycin]
dissociation t½ (Purified Hela Hsp90 [5]; 4 °C): 1680 min | dissociation half-life (Purified Hela Hsp90 [5]; 37 °C): 8 min | dissociation half-life (Hsp90 in SK-BR-3 lysates): 36 h | rate of dissociation slower than rate of association (Purified Hela Hsp90 [6]; 10 μM 17-AAG at 4 °C): ~100 fold | association t½ (Purified Hela Hsp90 [6]; 4 °C, 10 μM 17-AAG, 100 nM Hsp90): 6 min | time at which drug binding reached equilibrium [7]: ≤ 130 min | association t½ ([7]; ∼100 nM Hsp90 in lysate): 19 min
